Where “and” joins values, the source holds several entries; their conditions need not be identical. Equal entries are not always repeated.
What was measured:
Assay type in all cases: in vivo, B6C3F1 mice
[1] = PFAS concentration in serum; conditions: 1.25%–5%, dermal, 28 days
Summary of the method: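 Serum came by cardiac puncture about 24 h after the final daily ear dose (25 μl/ear, acetone vehicle; female B6C3F1 mice). Samples underwent solid-phase extraction and LC/MS/MS. Short-chain analytes were quantified as linear isomer only; the legacy comparator was quantified as linear plus branched. Data are mean ± SE of 4–5 mice, one-way ANOVA with Dunnett's vs vehicle.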

ear pinna [2] = test: Skin; conditions: dermal, 28 days
Summary of the method: (§1)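 Dosing was daily topical to both dorsal ears (25 μl/ear, acetone vehicle) in female B6C3F1 mice. Liver caudate lobe or half ear pinna was stored in RNAlater and homogenized in RLT buffer. RNA was isolated on RNeasy columns with DNase, and 1–2 μg was reverse-transcribed. TaqMan real-time PCR was read as 2−ΔΔCT vs vehicle, normalized to β-actin. Statistics: ANOVA/Dunnett's, or Kruskal-Wallis/Dunn's for unequal variance.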

liver (caudate) = test: Liver gene expression; conditions: dermal, 28 days
Summary of the method: as §1

spleen = test: Spleen phenotyping by flow cytometry after 28-day dermal exposure; conditions: 28 days
Summary of the method: (§2)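 Female B6C3F1 mice (5/group) received 25 μl/ear daily to the dorsal ears in acetone. About 24 h after the last dose, tissues went into RPMI: both auricular dLNs, half spleen and one ear pinna. Single-cell suspensions were acquired on an LSR II, with populations gated per supplemental strategy and FMO gating controls. Results are mean ± SE, n=5, by one-way ANOVA.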

ear pinna [3] = test: Ear; conditions: dermal, 28 days, mice affected of 5
Summary of the method: (§3)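 Female B6C3F1 mice (5/group) received 25 μl/ear on the dorsal ear surfaces daily, with acetone as vehicle. Tissues were formalin-fixed about 24 h after the last dose: liver remainder, half spleen, right kidney and half ear pinna. Sections were paraffin-embedded, cut at 5 μm and stained with H&E. A veterinary pathologist read them per STP guideline and graded 1 (minimal) to 5 (severe) by extent.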

[4] = tested on: auricular draining lymph nodes (dLNs); test: Draining lymph node phenotyping by flow cytometry after 28-day dermal exposure; conditions: 28 days
Summary of the method: as §2

kidney, spleen = test: Kidney and spleen histopathology after 28-day dermal exposure; conditions: 1.25–5%, 28 days, data not shown
Summary of the method: as §3

Compound: O=C(O)C(F)(F)C(F)(F)C(F)(F)C(F)(F)C(F)(F)C(F)(F)F [PFHpA, Perfluoroheptanoic acid]
- PFAS serum concentration vs vehicle [1]: significant increase
- skin PPARα gene expression (ear pinna [2]; 1.25–5%): no significant decrease
- skin Pparδ gene expression (ear pinna [2]; 1.25–5%): no changes
- skin Flg gene expression (ear pinna [2]; 2.5%): increased
- skin Krt10 gene expression (ear pinna [2]; 2.5%): increased
- skin Pparγ gene expression (ear pinna [2]; 2.5%): decreased
- skin Flg gene expression (ear pinna [2]; 5%): increased
- skin Krt10 gene expression (ear pinna [2]; 5%): increased
- skin Lor gene expression (ear pinna [2]; 5%): increased
- skin Pparγ gene expression (ear pinna [2]; 5%): decreased
- skin S100a8 gene expression, increase (ear pinna [2]; 5%): 6.7 fold
- skin Serpine1 gene expression, increase (ear pinna [2]; 5%): 1.7 fold
- skin Tslp gene expression, increase (ear pinna [2]; 5%): 5.1 fold
- liver Pparγ expression (liver (caudate); 1.25%): increasing
- liver Pparδ expression (liver (caudate); 1.25%): decreasing
- liver Cd36 gene expression, increase (liver (caudate); 2.5%): 4 fold
- liver Lpl gene expression, increase (liver (caudate); 2.5%): 2.2 fold
- liver Pparδ expression (liver (caudate); 2.5%): decreasing
- liver Acox1 gene expression (liver (caudate); 5%): increase
- liver Cd36 gene expression, increase (liver (caudate); 5%): 4.8 fold
- liver Lpl gene expression, increase (liver (caudate); 5%): 2.3 fold
- liver Pltp gene expression (liver (caudate); 5%): increase
- liver Pparδ expression (liver (caudate); 5%): decreasing
- spleen MFI of CD86 on B-cells (spleen; 1.25%): increase
- spleen frequency of CD8^+ T-cells (spleen; 1.25%): significant decrease
- spleen frequency of eosinophils (spleen; 1.25%): significant decrease
- spleen MFI of CD86 on B-cells (spleen; 2.5%): increase
- spleen MFI of MHCII on B-cells (spleen; 2.5%): increase
- spleen MFI of CD86 on B-cells (spleen; 5%): increase
- spleen MFI of MHCII on B-cells (spleen; 5%): increase
- spleen NK cell frequency (spleen; 5%): increase
- spleen frequency of B-cells (spleen; 5%): significant decrease
- spleen frequency of total DCs (spleen; 5%): increase
- spleen number of NK cells (spleen; 5%): increase
- Ear: Degeneration/regeneration, cartilage, focal, Mild (incidence) (ear pinna [3]; 1.25%): 0
- Ear: Fibrosis, dermis, focal, Minimal (incidence) (ear pinna [3]; 1.25%): 0
- Ear: Hyperkeratosis, epidermis, focal, Mild (incidence) (ear pinna [3]; 1.25%): 0
- Ear: Hyperkeratosis, epidermis, focal, Minimal (incidence) (ear pinna [3]; 1.25%): 0
- Ear: Hyperplasia, epidermis, focal, Mild (incidence) (ear pinna [3]; 1.25%): 0
- Ear: Hyperplasia, epidermis, focal, Minimal (incidence) (ear pinna [3]; 1.25%): 0
- Ear: Inflammation, mixed cell, dermis, Minimal (incidence) (ear pinna [3]; 1.25%): 0
- Ear: Inflammation, mononuclear cell, dermis, Minimal (incidence) (ear pinna [3]; 1.25%): 0
- Ear: Necrosis, epidermis, multifocal, Minimal (incidence) (ear pinna [3]; 1.25%): 0
- Ear: Degeneration/regeneration, cartilage, focal, Mild (incidence) (ear pinna [3]; 2.5%): 0
- Ear: Fibrosis, dermis, focal, Minimal (incidence) (ear pinna [3]; 2.5%): 0
- Ear: Hyperkeratosis, epidermis, focal, Mild (incidence) (ear pinna [3]; 2.5%): 0
- Ear: Hyperkeratosis, epidermis, focal, Minimal (incidence) (ear pinna [3]; 2.5%): 0
- Ear: Hyperplasia, epidermis, focal, Mild (incidence) (ear pinna [3]; 2.5%): 0
- Ear: Hyperplasia, epidermis, focal, Minimal (incidence) (ear pinna [3]; 2.5%): 2/5 and 2
- Ear: Inflammation, mixed cell, dermis, Minimal (incidence) (ear pinna [3]; 2.5%): 0
- Ear: Inflammation, mononuclear cell, dermis, Minimal (incidence) (ear pinna [3]; 2.5%): 0
- Ear: Necrosis, epidermis, multifocal, Minimal (incidence) (ear pinna [3]; 2.5%): 0
- Ear: Fibrosis, dermis, focal, Minimal (incidence) (ear pinna [3]; 5%): 0
- Ear: Hyperkeratosis, epidermis, focal, Mild (incidence) (ear pinna [3]; 5%): 0
- Ear: Hyperkeratosis, epidermis, focal, Minimal (incidence) (ear pinna [3]; 5%): 4/5 and 4
- Ear: Hyperplasia, epidermis, focal, Mild (incidence) (ear pinna [3]; 5%): 1/4 and 1
- Ear: Hyperplasia, epidermis, focal, Minimal (incidence) (ear pinna [3]; 5%): 4/5 and 4
- Ear: Inflammation, mixed cell, dermis, Minimal (incidence) (ear pinna [3]; 5%): 1
- Ear: Inflammation, mononuclear cell, dermis, Minimal (incidence) (ear pinna [3]; 5%): 1
- Ear: Necrosis, epidermis, multifocal, Minimal (incidence) (ear pinna [3]; 5%): 0
- dLN B-cells cell number ([4]; 1.25%): 5.40 ± 0.44 × 10^5
- dLN B-cells frequency ([4]; 1.25%): 13.44 ± 1.00%
- dLN CD4^+ cell number ([4]; 1.25%): 1.77 ± 0.17 × 10^6
- dLN CD4^+ frequency ([4]; 1.25%): 43.44 ± 1.00%
- dLN CD8^+ cell number ([4]; 1.25%): 11.50 ± 0.97 × 10^5
- dLN CD8^+ frequency ([4]; 1.25%): 28.26 ± 0.62%
- dLN CD11b+ cell number ([4]; 1.25%): 3.18 ± 0.81 × 10^4
- dLN CD11b+ frequency ([4]; 1.25%): 0.74 ± 0.16%
- dLN CD86 B-cells ([4]; 1.25%): 851.20 ± 55.68 MFI
- dLN CD86 DCs ([4]; 1.25%): 22.90 ± 1.99 MFI x 10^2
- dLN Dendritic Cells cell number ([4]; 1.25%): 15.60 ± 6.03 × 10^4
- dLN Dendritic Cells frequency ([4]; 1.25%): 4.23 ± 1.95%
- dLN Eosinophils cell number ([4]; 1.25%): 7.53 ± 1.81 × 10^2
- dLN MHCII B-cells ([4]; 1.25%): 33.30 ± 3.62 MFI × 10^2
- dLN NK cell number ([4]; 1.25%): 1.84 ± 0.21 × 10^4
- dLN NK frequency ([4]; 1.25%): 0.45 ± 0.03 %
- dLN Neutrophils cell number ([4]; 1.25%): 8.55 ± 1.38 × 10^2
- dLN Total Cellularity ([4]; 1.25%): 4.05 ± 0.31 × 10^6
- dLN B-cells cell number ([4]; 2.5%): 8.69 ± 0.16 × 10^5
- dLN B-cells frequency ([4]; 2.5%): 14.86 ± 0.84%
- dLN CD4^+ cell number ([4]; 2.5%): 2.47 ± 0.44 × 10^6
- dLN CD4^+ frequency ([4]; 2.5%): 41.54 ± 0.58%
- dLN CD8^+ cell number ([4]; 2.5%): 17.20 ± 3.10 × 10^5
- dLN CD8^+ frequency ([4]; 2.5%): 28.6 ± 0.62%
- dLN CD11b+ cell number ([4]; 2.5%): 6.87 ± 1.47 × 10^4
- dLN CD11b+ frequency ([4]; 2.5%): 1.09 ± 0.09%
- dLN CD86 B-cells ([4]; 2.5%): 908.40 ± 44.09 MFI
- dLN CD86 DCs ([4]; 2.5%): 25.10 ± 0.72 MFI x 10^2
- dLN Dendritic Cells cell number ([4]; 2.5%): 9.50 ± 1.42 × 10^4
- dLN Dendritic Cells frequency ([4]; 2.5%): 1.70 ± 0.17%
- dLN Eosinophils cell number ([4]; 2.5%): 20.40 ± 3.85 × 10^2
- dLN MHCII B-cells ([4]; 2.5%): 44.30 ± 4.02 MFI × 10^2
- dLN NK cell number ([4]; 2.5%): 3.23 ± 0.68 × 10^4
- dLN NK frequency ([4]; 2.5%): 0.53 ± 0.03%
- dLN Neutrophils cell number ([4]; 2.5%): 9.51 ± 1.88 × 10^2
- dLN Total Cellularity ([4]; 2.5%): 5.97 ± 1.06 × 10^6
- dLN B-cells cell number ([4]; 5%): 11.50 ± 1.39 × 10^5
- dLN B-cells frequency ([4]; 5%): 14.70 ± 0.13%
- dLN CD4^+ cell number ([4]; 5%): 3.03 ± 0.31 × 10^6
- dLN CD4^+ frequency ([4]; 5%): 39.24 ± 0.83 %
- dLN CD8^+ cell number ([4]; 5%): 22.10 ± 2.59 × 10^5
- dLN CD8^+ frequency ([4]; 5%): 28.36 ± 0.20%
- dLN CD11b+ cell number ([4]; 5%): 13.40 ± 1.96 × 10^4
- dLN CD11b+ frequency ([4]; 5%): 1.69 ± 0.10 %
- dLN CD86 B-cells ([4]; 5%): 879.80 ± 40.32 MFI
- dLN CD86 DCs ([4]; 5%): 28.50 ± 0.78 MFI x 10^2
- dLN Dendritic Cells cell number ([4]; 5%): 18.20 ± 3.38 × 10^4
- dLN Dendritic Cells frequency ([4]; 5%): 2.28 ± 0.20%
- dLN Eosinophils cell number ([4]; 5%): 22.80 ± 6.04 × 10^2
- dLN MHCII B-cells ([4]; 5%): 43.10 ± 1.85 MFI × 10^2
- dLN MHCII DCs ([4]; 5%): 58.90 ± 2.65 MFI × IQ^2
- dLN NK cell number ([4]; 5%): 4.78 ± 0.67 × 10^4
- dLN NK frequency ([4]; 5%): 0.61 ± 0.04%
- dLN Total Cellularity ([4]; 5%): 7.78 ± 0.90 × 10^6
- microscopic observations in the kidney or the spleen (kidney, spleen): No PFPeA, PFHxA, or PFHpA-related microscopic observations

— PMC9989852 (Food and chemical toxicology : an international journal …, 2022)
